Laboratory results reported in ChEMBL document CHEMBL1131066, “2-Substituted aminopyrido[2,3-d]pyrimidin-7(8H)-ones. structure-activity relationships against selected tyrosine kinases and in vitro and in vivo anticancer activity” (J Med Chem, 1998).
Where “and” joins values, the source holds several entries; their conditions need not be identical. Identical values can stand only once.

Assays:
C6 [1] = assay: C6 glioma cell growth in soft agar with discontinued treatment; format: functional, cell-based; conditions: Rattus norvegicus
Outline: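 C6 rat glioma cells (F10 Ham's, 15% horse serum, 2.5% fetal calf serum) exposed to a range of concentrations for 3 days, washed free of inhibitor, plated in drug-free soft agar. Colonies stained and counted after two weeks. IC50; mean of two experiments, each in duplicate.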

COLO 205 [2] = assay: Difference in days for treated (T) and control (C) COLO 205 cell tumors to reach 750 mg in mice at 200 mg/kg ip dose, days 14-28 administration; format: functional, Mus musculus; conditions: route intraperitoneal
Outline: (§1)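 Nude mice (NCr nu/nu), 18–22 g, 6–8 per group, randomized and implanted with serially passaged tumor fragments in the right axilla on day 0. Dosed by average cage weight. Vehicle was 50 mM sodium lactate buffer, pH 4.0, or a 0.5% methyl cellulose suspension for one compound. Cisplatin was given in saline. T − C is the difference in days for treated and control tumors to reach 750 mg.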

[3] = target: Proto-oncogene tyrosine-protein kinase Src (Homo sapiens, UniProt P12931); assay: Inhibition of c-Src tyrosine kinase
Proto-oncogene tyrosine-protein kinase Src (Homo sapiens, UniProt P12931), sequence (P12931 2-536 limits assumed): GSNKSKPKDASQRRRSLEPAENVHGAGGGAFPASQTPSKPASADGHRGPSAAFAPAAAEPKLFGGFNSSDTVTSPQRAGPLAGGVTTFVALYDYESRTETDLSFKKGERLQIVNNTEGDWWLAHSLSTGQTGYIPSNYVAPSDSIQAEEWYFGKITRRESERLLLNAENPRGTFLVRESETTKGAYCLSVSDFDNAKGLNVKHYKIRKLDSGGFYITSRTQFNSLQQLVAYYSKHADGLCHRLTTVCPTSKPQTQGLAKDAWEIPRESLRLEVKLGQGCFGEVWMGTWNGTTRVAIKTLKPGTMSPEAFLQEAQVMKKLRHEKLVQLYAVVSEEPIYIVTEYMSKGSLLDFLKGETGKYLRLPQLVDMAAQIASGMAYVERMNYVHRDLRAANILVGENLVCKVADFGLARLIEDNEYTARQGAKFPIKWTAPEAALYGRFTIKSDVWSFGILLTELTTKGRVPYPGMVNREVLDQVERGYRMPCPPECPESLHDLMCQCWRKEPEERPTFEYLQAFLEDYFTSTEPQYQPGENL
Outline: (§2)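 Recombinant kinases (PDGFr-β, FGFr-1, c-Src), enzyme inhibition IC50. Mean of at least two separate determinations, each done in triplicate; replicate values typically varied under 30%.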

C6 [4] = assay: (§3) Inhibition of C6 cell proliferation in sulforhodamine B assay; format: functional, cell-based; conditions: Rattus norvegicus
Outline: (§4)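 C6 rat glioma cells (F10 Ham's, 15% horse serum, 2.5% fetal calf serum) seeded and allowed 24 h to attach, then given serial 2-fold compound dilutions; 4 d at 37 °C, 5% CO2; growth read by sulforhodamine B staining. IC50; mean of two experiments, each in triplicate.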

C6 [5] = assay: C6 cell growth in soft agar with discontinued treatment; format: functional, cell-based, Rattus norvegicus; conditions: Rattus norvegicus, C6
Outline: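 C6 rat glioma cells given 3-day exposure to a concentration series, then washed free of inhibitor and plated in drug-free soft agar; colonies stained and counted after two weeks. IC50; mean of two experiments, each in duplicate.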

[6] = target: T1, Platelet-derived growth factor receptor beta (Mus musculus, UniProt P05622); assay: Inhibition of Platelet-derived growth factor receptor (PDGFr); outline: as §2
T1 sequence (P05622 whole entry): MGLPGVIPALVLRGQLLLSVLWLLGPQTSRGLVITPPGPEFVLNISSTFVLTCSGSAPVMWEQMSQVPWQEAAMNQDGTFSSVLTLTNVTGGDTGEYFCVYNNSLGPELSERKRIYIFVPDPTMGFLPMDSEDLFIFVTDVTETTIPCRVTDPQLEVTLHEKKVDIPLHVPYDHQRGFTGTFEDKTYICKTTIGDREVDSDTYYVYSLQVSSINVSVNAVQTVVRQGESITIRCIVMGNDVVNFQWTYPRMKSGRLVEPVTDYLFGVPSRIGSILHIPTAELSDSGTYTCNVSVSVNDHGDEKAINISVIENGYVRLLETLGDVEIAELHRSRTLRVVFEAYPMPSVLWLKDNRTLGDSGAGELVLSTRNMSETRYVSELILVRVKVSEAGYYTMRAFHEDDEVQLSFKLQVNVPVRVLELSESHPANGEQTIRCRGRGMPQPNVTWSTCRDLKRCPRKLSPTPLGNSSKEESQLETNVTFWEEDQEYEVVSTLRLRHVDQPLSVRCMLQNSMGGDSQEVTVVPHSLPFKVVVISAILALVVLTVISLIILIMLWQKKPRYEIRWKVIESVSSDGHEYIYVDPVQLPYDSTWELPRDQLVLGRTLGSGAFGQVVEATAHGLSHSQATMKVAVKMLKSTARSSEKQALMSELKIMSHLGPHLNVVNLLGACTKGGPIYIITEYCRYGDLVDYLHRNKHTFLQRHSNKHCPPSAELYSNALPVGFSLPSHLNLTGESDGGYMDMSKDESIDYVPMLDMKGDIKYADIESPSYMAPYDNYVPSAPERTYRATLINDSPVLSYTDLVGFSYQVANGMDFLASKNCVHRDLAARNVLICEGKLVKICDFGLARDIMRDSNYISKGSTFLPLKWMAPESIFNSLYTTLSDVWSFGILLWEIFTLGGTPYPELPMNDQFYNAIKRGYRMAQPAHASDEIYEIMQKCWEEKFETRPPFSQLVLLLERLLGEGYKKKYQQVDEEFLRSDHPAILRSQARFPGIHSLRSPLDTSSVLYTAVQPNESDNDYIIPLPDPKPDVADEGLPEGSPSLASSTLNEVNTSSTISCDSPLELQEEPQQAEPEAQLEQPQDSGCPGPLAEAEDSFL

NIH3T3 = assay: Inhibition of NIH3T3 proliferation by sulforhodamine B assay; format: functional, cell-based, Mus musculus; conditions: nih3t3
C6 [7] = assay: as §3; format: functional, cell-based, Rattus norvegicus; conditions: Rattus norvegicus, C6; outline: as §4
SK-OV-3 [8] = assay: Weight change of SK-OV-3 cell tumors in mice at 200 mg/kg peroral dose, days 20-34 administration; format: functional; conditions: route intraperitoneal, in the assay text read “intraperitoneal” for “peroral”
C6 [9] = assay: Weight change of C6 glioma tumor cells in mice at 100 mg/kg peroral dose, days 1-15 administration; format: functional, organism-based; set-up: dose 100 mg/kg; conditions: Mus musculus
Outline: (§5)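 Tumor-bearing nude mice (NCr nu/nu, 18–22 g, 6–8 per group) were implanted in the right axilla with tumor fragments on day 0 and dosed by average cage weight. Vehicle was 50 mM sodium lactate pH 4.0, or 0.5% methyl cellulose suspension; cisplatin was given in saline. Host body weight change is given as the maximum treatment-related weight loss.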

HT-29 [10] = assay: Weight change of HT-29 cell tumors in mice at 200 mg/kg ip dose, days 15-29 administration; format: functional, Mus musculus; conditions: route intraperitoneal; outline: as §5
[11] = target: T2, Platelet-derived growth factor receptor (Mus musculus, UniProt P05622+P26618); assay: (§6) Inhibition of Platelet-derived growth factor receptor autophosphorylation in NIH3T3 cells; format: functional, cell-based
Outline: (§7)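 Serum-starved 24 h (C6 rat glioma; PDGF-B-transfected NIH3T3), incubated 2 h with a range of concentrations, then stimulated 5 min with 25 ng/mL PDGF-BB. Lysates or immunoprecipitates Western blotted with antiphosphotyrosine antibody, ECL detection. IC50.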

C6 [12] = assay: C6 cell growth in soft agar with continuous treatment; format: functional, cell-based, Rattus norvegicus; conditions: Rattus norvegicus, C6
Outline: (§8)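 C6 rat glioma cells (F10 Ham's with 15% horse serum, 2.5% fetal calf serum) exposed 3 days to a concentration series, then plated in soft agar with compound still present at the same concentration; colonies stained and counted after two weeks. IC50; mean of two experiments, each in duplicate.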

[13] = target: Epidermal growth factor receptor (Homo sapiens, UniProt P00533); assay: Inhibitory concentration was evaluated against epidermal growth factor receptor (EGFr) tyrosine kinase
Epidermal growth factor receptor, sequence (P00533 whole entry): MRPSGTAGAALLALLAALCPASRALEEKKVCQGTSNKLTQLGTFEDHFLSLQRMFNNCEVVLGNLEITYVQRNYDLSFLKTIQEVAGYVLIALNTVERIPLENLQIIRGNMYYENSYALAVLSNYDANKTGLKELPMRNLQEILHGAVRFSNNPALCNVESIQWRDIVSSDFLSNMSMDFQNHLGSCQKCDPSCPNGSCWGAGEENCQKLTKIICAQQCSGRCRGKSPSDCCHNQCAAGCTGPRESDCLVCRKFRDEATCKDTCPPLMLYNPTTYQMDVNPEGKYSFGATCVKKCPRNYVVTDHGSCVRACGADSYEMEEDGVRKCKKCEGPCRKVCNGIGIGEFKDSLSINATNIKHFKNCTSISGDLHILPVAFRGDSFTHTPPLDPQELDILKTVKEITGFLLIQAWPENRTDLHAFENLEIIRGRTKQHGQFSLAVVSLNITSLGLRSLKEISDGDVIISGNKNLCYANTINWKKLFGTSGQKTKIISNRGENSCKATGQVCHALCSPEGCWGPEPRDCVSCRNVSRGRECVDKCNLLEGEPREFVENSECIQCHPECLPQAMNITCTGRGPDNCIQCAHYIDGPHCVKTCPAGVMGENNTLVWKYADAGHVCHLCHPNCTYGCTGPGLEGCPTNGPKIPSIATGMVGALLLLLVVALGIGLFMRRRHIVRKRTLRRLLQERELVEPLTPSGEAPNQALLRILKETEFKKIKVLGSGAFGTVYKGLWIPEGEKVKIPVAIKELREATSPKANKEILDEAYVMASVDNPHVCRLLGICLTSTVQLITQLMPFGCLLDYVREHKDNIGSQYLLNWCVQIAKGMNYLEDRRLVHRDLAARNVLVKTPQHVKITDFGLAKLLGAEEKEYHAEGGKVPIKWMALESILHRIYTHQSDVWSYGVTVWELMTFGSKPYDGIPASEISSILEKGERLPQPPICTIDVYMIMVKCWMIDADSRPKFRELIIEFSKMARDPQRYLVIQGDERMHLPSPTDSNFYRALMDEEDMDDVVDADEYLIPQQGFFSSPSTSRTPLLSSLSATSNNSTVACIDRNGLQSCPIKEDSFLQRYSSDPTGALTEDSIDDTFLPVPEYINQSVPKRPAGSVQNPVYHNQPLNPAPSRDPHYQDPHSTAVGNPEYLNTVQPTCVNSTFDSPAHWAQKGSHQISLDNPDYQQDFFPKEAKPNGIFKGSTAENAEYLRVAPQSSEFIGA

[14] = target: T3, Platelet-derived growth factor receptor (PDGFr) (Rattus norvegicus, UniProt P20786+Q05030); assay: Inhibition of PDGF-induced autophosphorylation of PDGF-R in C6 cells
HT-29 [15] = assay: Difference in days for treated (T) and control (C) HT-29 cell tumors to reach 750 mg in mice at 200 mg/kg ip dose, days 15-29 administration; format: functional, Mus musculus; conditions: route intraperitoneal; outline: as §1
[16] = target: T3, Platelet-derived growth factor receptor (PDGFr); assay: Inhibition of Platelet-derived growth factor receptor autophosphorylation in C6 cells; format: functional, cell-based; outline: as §7
HT-29 [17] = assay: Net reduction in tumor burden between first and last treatments of HT-29 cell tumors in mice at 200 mg/kg ip dose, days 15-29 administration; format: functional, Mus musculus; conditions: route intraperitoneal
Outline: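 NCr nu/nu nude mice (18–22 g, 6–8 per group, randomized) had tumor fragments, kept by serial passage in nude mice, implanted in the right axilla on day 0. Mice were dosed by average cage weight on the listed days, over a range from toxic to ineffective doses. Vehicle was 50 mM sodium lactate pH 4.0 or 0.5% methyl cellulose suspension. Net log cell kill was taken between first and last treatments.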

Mus musculus [18] = assay: Difference in days for treated (T) and control (C) PDGF-transfected mouse fibroblast tumors to reach 750 mg in mice at 100 mg/kg peroral dose, days 1-15 administration; format: functional; conditions: route intraperitoneal, in the assay text read “intraperitoneal” for “peroral”; outline: as §1
[19] = target: T2, Platelet-derived growth factor receptor; assay: as §6; format: functional, cell-based; outline: as §7; remark: listed apart in the source
COLO 205 [20] = assay: Weight change of COLO 205 cell tumors in mice at 200 mg/kg ip dose, days 14-28 administration; format: functional, Mus musculus; conditions: route intraperitoneal; outline: as §5
C6 [21] = assay: Difference in days for treated (T) and control (C) C6 glioma cell tumors to reach 750 mg in mice at 100 mg/kg peroral dose, days 1-15 administration; format: functional, Mus musculus; conditions: route oral; outline: as §1
SK-OV-3 [22] = assay: Difference in days for treated (T) and control (C) SKOV-3 cell tumors to reach 750 mg in mice at 200 mg/kg ip dose, days 20-34 administration; format: functional; conditions: route intraperitoneal; outline: as §1
[23] = target: Proto-oncogene tyrosine-protein kinase Src (Gallus gallus, UniProt P00523); assay: Inhibition of avian c-Src tyrosine kinase
C6 [24] = assay: C6 glioma cell growth in soft agar with continuous treatment; format: functional, cell-based; conditions: Rattus norvegicus; outline: as §8
[25] = target: T1, Platelet-derived growth factor receptor beta; assay: Inhibitory concentration was evaluated against Platelet-derived growth factor receptor beta (PDGFr) tyrosine kinase
Mus musculus [26] = assay: Net reduction in tumor burden between the first and last treatments of PDGF-transfected fibroblast cells in mice at 100 mg/kg intraperitoneal dose, days 1-15 administration

`Cn1c(=O)c(-c2c(Cl)cccc2Cl)cc2cnc(Nc3ccccc3)nc21` showed an IC50 (C6 [1]) of 2900 nM, a T-C (COLO 205 [2]) of -3.2 days and an IC50 [3] of 17 nM. The IC50 (C6 [4]) was 1800 nM, the IC50 (C6 [5]) was 2900 nM and the IC50 [6] was 400 nM. For the same compound, the IC50 (NIH3T3) was 105 nM and 410 nM, the IC50 (C6 [7]) was 1800 nM and the Weight change (SK-OV-3 [8]) was -2 g. For the same compound, the Weight change (C6 [9]) was “Weight gain”, the Weight change (HT-29 [10]) was -2 g and the IC50 [11] was 20 nM. For the same compound, the IC50 (C6 [12]) was 1100 nM, the IC50 [13] was 260 nM and the IC50 [14] was 38 nM. The T-C (HT-29 [15]) was 1.1 days, the IC50 [16] was 38 nM and the Net cell kill (HT-29 [17]) was -0.5 log10. It also gave a T-C (Mus musculus [18]) of 1.7 days, an IC50 [19] of 20 nM and a Weight change (COLO 205 [20]) of -2 g. It also gave a T-C (C6 [21]) of -1.1 days, a T-C (SK-OV-3 [22]) of -0.4 days and an IC50 [23] of 20 nM. For the same compound, the IC50 (C6 [24]) was 1100 nM, the IC50 [25] was 400 nM and the Net cell kill (Mus musculus [26]) was -2.1 log10.
